From ChEMBL document CHEMBL4002555, “Bioactive Pentacyclic Triterpenoids from the Leaves of Cleistocalyx operculatus” (J Nat Prod, 2016)

Tests used:
[1] = tested on: RAW264.7; assay: Anti-inflammatory activity in mouse RAW264.7 cells assessed as inhibition of LPS-induced TNF-alpha production at 10 uM pretreated for 1 hr followed by LPS stimulation measured after 24 hrs by ELISA relative to control; assay type: functional
Procedure, shortened: (§1)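 LPS-stimulated RAW 264.7 macrophages, with IL-6 and TNF-α production read separately. Test concentrations were 0.4, 2, 10 and 50 μM, and dexamethasone was the reference drug. Results are given as percent inhibition of cytokine production.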

[2] = tested on: RAW264.7; assay: Anti-inflammatory activity in mouse RAW264.7 cells assessed as inhibition of LPS-induced TNF-alpha production at 50 uM pretreated for 1 hr followed by LPS stimulation measured after 24 hrs by ELISA relative to control; assay type: functional; procedure, shortened: as §1
[3] = tested on: RAW264.7; assay: Anti-inflammatory activity in mouse RAW264.7 cells assessed as inhibition of LPS-induced TNF-alpha production at 2 uM pretreated for 1 hr followed by LPS stimulation measured after 24 hrs by ELISA relative to control; assay type: functional; procedure, shortened: as §1
[4] = tested on: RAW264.7; assay: Anti-inflammatory activity in mouse RAW264.7 cells assessed as inhibition of LPS-induced IL-6 production at 50 uM pretreated for 1 hr followed by LPS stimulation measured after 24 hrs by ELISA relative to control; assay type: functional; procedure, shortened: as §1
[5] = tested on: RAW264.7; assay: Anti-inflammatory activity in mouse RAW264.7 cells assessed as inhibition of LPS-induced IL-6 production at 10 uM pretreated for 1 hr followed by LPS stimulation measured after 24 hrs by ELISA relative to control; assay type: functional; procedure, shortened: as §1
[6] = Cytotoxicity against mouse RAW264.7 cells assessed as growth inhibition at 50 uM after 72 hrs by MTT assay relative to control; assay type: cell-based; conditions: read-out: GI
[7] = tested on: RAW264.7; assay: Anti-inflammatory activity in mouse RAW264.7 cells assessed as inhibition of LPS-induced IL-6 production at 2 uM pretreated for 1 hr followed by LPS stimulation measured after 24 hrs by ELISA relative to control; assay type: functional; procedure, shortened: as §1
[8] = tested on: NCI-N87; assay: Cytotoxicity against human NCI-N87 cells after 72 hrs by MTT assay; assay type: functional, cell-based; conditions: NCI-N87, 72 h
Procedure, shortened: (§2)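 MTT growth-inhibition assay in human HepG2 hepatocellular, NCI-N87 gastric and MCF-7 breast carcinoma lines, with a doxorubicin positive control. IC50 values are means ± SD from three individual experiments; >10.0 μM was taken as noncytotoxic.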

[9] = tested on: HepG2; assay: Cytotoxicity against human HepG2 cells after 72 hrs by MTT assay; assay type: functional, cell-based; conditions: HepG2, 72 h; procedure, shortened: as §2
[10] = tested on: MCF7; assay: Cytotoxicity against human MCF7 cells after 72 hrs by MTT assay; assay type: functional, cell-based; conditions: MCF7, 72 h; procedure, shortened: as §2
[11] = tested on: RAW264.7; assay: Anti-inflammatory activity in mouse RAW264.7 cells assessed as inhibition of LPS-induced IL-6 production at 0.4 uM pretreated for 1 hr followed by LPS stimulation measured after 24 hrs by ELISA relative to control; assay type: functional; procedure, shortened: as §1
[12] = tested on: RAW264.7; assay: Anti-inflammatory activity in mouse RAW264.7 cells assessed as inhibition of LPS-induced TNF-alpha production at 0.4 uM pretreated for 1 hr followed by LPS stimulation measured after 24 hrs by ELISA relative to control; assay type: functional; procedure, shortened: as §1
[13] = Cytotoxicity against mouse RAW264.7 cells assessed as growth inhibition at 10 uM after 72 hrs by MTT assay relative to control; assay type: cell-based; conditions: read-out: GI

Structure (SMILES)	inhibition at 10 µM [1]	inhibition at 50 µM [2]	inhibition at 2 µM [3]	inhibition at 50 µM [4]	inhibition at 10 µM [5]	inhibition at 72 h, 50 µM [6]	inhibition at 2 µM [7]	IC50 [8]	IC50 [9]	IC50 [10]	inhibition at 0.4 µM [11]	inhibition at 0.4 µM [12]	inhibition at 72 h, 10 µM [13]
CC1(C)CC[C@]2(C(=O)O)CC[C@]3(C)C(=C[C@@H](O)[C@@H]4[C@@]5(C)C[C@@H](O)[C@H](O)[C@@](C)(CO)[C@@H]5CC[C@]43C)[C@@H]2C1	57.7%	65.6%	53.7%	74.9%	69.9%	< 5%	68.1%	> 10 µM	> 10 µM	> 10 µM	–	–	–
COC(=O)[C@]12CCC(C)(C)CC1=C1CC[C@@H]3[C@@]4(C)CC[C@H](O)C(C)(C)[C@@H]4CC[C@@]3(C)[C@]1(C(=O)O)CC2	–	–	–	–	–	–	–	5.1 µM	5 µM	> 10 µM	–	–	–
C[C@H]1[C@@H]2[C@H]3CC[C@@H]4[C@@]5(C)CC[C@H](O)C(C)(C)[C@@H]5CC[C@@]4(C)[C@]3(C)CC[C@@]23C[C@@H](O)[C@]1(C)OC3=O	< 50%	< 50%	< 50%	< 50%	< 50%	–	< 50%	7.3 µM	> 10 µM	> 10 µM	< 50%	< 50%	< 5%
C[C@H]1[C@H](C)CC[C@]2(C(=O)O)CC[C@]3(C)C(=C[C@@H](O)[C@@H]4[C@@]5(C)C[C@@H](O)[C@H](O)[C@@](C)(CO)[C@@H]5CC[C@]43C)[C@H]12	< 50%	< 50%	< 50%	< 50%	< 50%	–	< 50%	> 10 µM	> 10 µM	> 10 µM	< 50%	< 50%	< 5%
CC1=CC[C@]2(C(=O)O)CC[C@]3(C=O)[C@H](CC[C@@H]4[C@@]5(C)CC[C@H](O)C(C)(C)[C@@H]5CC[C@]43C)[C@H]2[C@@H]1C	35.9%	–	14.1%	–	53.8%	–	19.2%	> 10 µM	> 10 µM	> 10 µM	23.6%	14.8%	< 5%
C=C1CC[C@]2(C(=O)O)CC[C@]3(C)C(=CC[C@@H]4[C@@]5(C)C[C@@H](O)[C@H](O)C(C)(C)[C@@H]5CC[C@]43C)[C@@H]2[C@H]1C	< 50%	< 50%	< 50%	< 50%	< 50%	–	< 50%	> 10 µM	> 10 µM	> 10 µM	< 50%	< 50%	< 5%
COC(=O)[C@@]12CC[C@]3(C(=O)O)[C@H](CC[C@@H]4[C@@]5(C)CC[C@H](O)C(C)(C)[C@@H]5CC[C@]43C)[C@@H]1[C@@H](C)C(C)=C[C@H]2O	< 50%	< 50%	< 50%	< 50%	< 50%	–	< 50%	> 10 µM	> 10 µM	> 10 µM	< 50%	< 50%	< 5%
C=C1CC[C@]2(C(=O)O)CC[C@]3(C)C(=C[C@@H](O)[C@@H]4[C@@]5(C)C[C@@H](O)[C@H](O)[C@@](C)(CO)[C@@H]5CC[C@]43C)[C@@H]2[C@H]1C	< 50%	< 50%	< 50%	< 50%	< 50%	–	< 50%	> 10 µM	> 10 µM	> 10 µM	< 50%	< 50%	< 5%
CC1=CC[C@]2(C(=O)O)CC[C@]3(C)[C@H](CC[C@@H]4[C@@]5(C)CC[C@H](O)C(C)(C)[C@@H]5CC[C@]43C)[C@H]2[C@@H]1C	–	–	–	–	–	–	–	2.4 µM	1.9 µM	4.3 µM	–	–	–
C=C1CC[C@]2(C(=O)O)CC[C@]3(C)C(=CC[C@@H]4[C@@]5(C)C[C@@H](O)[C@H](O)[C@@](C)(CO)[C@@H]5CC[C@]43C)[C@@H]2[C@H]1C [ACTINIDIC ACID]	< 50%	< 50%	< 50%	< 50%	< 50%	–	< 50%	> 10 µM	> 10 µM	> 10 µM	< 50%	< 50%	< 5%
CC1(C)CC[C@]2(C(=O)O)CC[C@]3(C)C(=CC[C@@H]4[C@@]5(C)C[C@@H](O)[C@H](O)[C@@](C)(CO)[C@@H]5CC[C@]43C)[C@@H]2C1 [ARJUNOLIC ACID]	< 50%	< 50%	< 50%	< 50%	< 50%	–	< 50%	> 10 µM	> 10 µM	> 10 µM	< 50%	< 50%	< 5%
C[C@H]1[C@H](C)CC[C@]2(C(=O)O)CC[C@]3(C)C(=CC[C@@H]4[C@@]5(C)C[C@@H](O)[C@H](O)[C@@](C)(CO)[C@@H]5CC[C@]43C)[C@H]12 [ASIATIC ACID]	< 50%	< 50%	< 50%	< 50%	< 50%	–	< 50%	> 10 µM	> 10 µM	> 10 µM	< 50%	< 50%	< 5%
C[C@H]1[C@H](C)CC[C@]2(C(=O)O)CC[C@]3(C)C(=CC[C@@H]4[C@@]5(C)C[C@@H](O)[C@H](O)C(C)(C)[C@@H]5CC[C@]43C)[C@H]12 [COROSOLIC ACID]	< 50%	< 50%	< 50%	< 50%	< 50%	–	< 50%	4.4 µM	> 10 µM	> 10 µM	< 50%	< 50%	< 5%
C[C@@H]1C[C@H]2[C@@H]3CCC4=CC(=O)C=C[C@]4(C)[C@@]3(F)[C@@H](O)C[C@]2(C)[C@@]1(O)C(=O)CO [DEXAMETHASONE]	79.2%	86.1%	71.8%	84.9%	80.4%	–	75.9%	–	–	–	–	–	–
COc1cccc2c1C(=O)c1c(O)c3c(c(O)c1C2=O)C[C@@](O)(C(=O)CO)C[C@@H]3O[C@H]1C[C@H](N)[C@H](O)[C@H](C)O1 [DOXORUBICIN]	–	–	–	–	–	–	–	1.6 µM	–	–	–	–	–
C=C1[C@@H](O)[C@H](O)C[C@]2(C)[C@H]3CC=C4[C@@H]5[C@@H](C)[C@H](C)CC[C@]5(C(=O)O)CC[C@@]4(C)[C@]3(C)CC[C@@H]12 [ILEKUDINOL B]	–	–	–	–	–	–	–	9.1 µM	> 10 µM	> 10 µM	–	–	–
CC1(C)CC[C@]2(C(=O)O)CC[C@]3(C)C(=CC[C@@H]4[C@@]5(C)C[C@@H](O)[C@H](O)C(C)(C)[C@@H]5CC[C@]43C)[C@@H]2C1 [MASLINIC ACID]	< 50%	< 50%	< 50%	< 50%	< 50%	–	< 50%	> 10 µM	> 10 µM	> 10 µM	< 50%	< 50%	< 5%
CC1(C)CC[C@]2(C(=O)O)CC[C@]3(C)C(=CC[C@@H]4[C@@]5(C)CC[C@H](O)C(C)(C)[C@@H]5CC[C@]43C)[C@@H]2C1 [OLEANOLIC_ACID]	–	–	–	–	–	–	–	> 10 µM	> 10 µM	> 10 µM	–	–	–
C[C@H]1[C@H](C)CC[C@]2(C(=O)O)CC[C@]3(C)C(=CC[C@@H]4[C@@]5(C)CC[C@H](O)C(C)(C)[C@@H]5CC[C@]43C)[C@H]12 [URSOLIC ACID]	–	–	–	–	–	–	–	4.2 µM	> 10 µM	6.6 µM	–	–	–
